Measurements collected from several papers.

Structure (SMILES) | target or system | test | test system | conditions | measurement | value
Cc1c2ccncc2c(C)c2c1[nH]c1ccccc12 | THP-1 | TNF-α release, inhibitor, ELISA |  | 17 h, LPS-stimulated | IC50 | 0.44 µM
COc1ccc(O)c(C(C)(C)C)c1 |  | DPPH scavenging, absorbance |  |  | IC50 | 10.1 µg/mL
COc1c2ccoc2cc2oc(=O)ccc12 | HEp-2 | cell growth or viability, WST-1 |  | 48 h | IC50 | 23.4 µM
O=C(O)c1cn(C2CC2)c2cc(N3CCNCC3)c(F)cc2c1=O | Haemophilus influenzae | microbial growth |  |  | MIC | > 4 µg/mL
O=C(Nc1ccc(O)cc1)c1ccccc1O | Chikungunya virus | viral replication, luciferase | BHK-21 | 16 h | IC50 | > 100 µM
C[C@]12CCC(=O)C(O)=C1CC[C@@H]1[C@@H]2CC[C@]2(C)C(=O)CC[C@@H]12 | FaDu | cell growth or viability |  | 72 h | IC50 | > 20 µM
O=C(NCc1ccc(Cl)cc1)C1CC1c1ccccc1 (stereo not drawn) | Chikungunya virus | viral replication, luciferase | BHK-21 | 16 h | IC50 | > 100 µM
COc1c(N2C[C@@H]3CCCN[C@@H]3C2)c(F)cc2c(=O)c(C(=O)O)cn(C3CC3)c12 | Haemophilus influenzae | microbial growth |  |  | MIC | > 4 µg/mL
O=C(Nc1ncc([N+](=O)[O-])s1)c1cccnc1 | Chikungunya virus | viral replication, luciferase | BHK-21 | 16 h | IC50 | > 100 µM
O=c1c(O[C@@H]2O[C@H](CO)[C@H](O)[C@H](O)[C@H]2O)c(-c2ccc(O)c(O)c2)oc2cc(O)cc(O)c12 |  | DPPH scavenging, absorbance |  | 30 min | IC50 | 142 µM
O=C(Nc1ncc([N+](=O)[O-])s1)c1ccccc1O | Chikungunya virus | viral replication, luciferase | BHK-21 | 16 h | IC50 | 13.1 µM
Cc1cc(C(C)(C)C)c(O)c(C(C)(C)C)c1 |  | DPPH scavenging, absorbance |  | 30 min | IC50 | 308 µM
